Test results from ChEMBL document CHEMBL1140741, “Discovery of 4-aryl-4H-chromenes as a new series of apoptosis inducers using a cell- and caspase-based high throughput screening assay. 4. Structure-activity relationships of N-alkyl substituted pyrrole fused at the 7,8-positions” (J Med Chem, 2008).
Activity calls are given as the source filed them. The rule behind the calls is not given here.

What was measured:
T47D [1] = experiment: Induction of apoptosis in human T47D cells assessed as caspase activation after 24 hrs by HTS assay; assay type: functional, cell-based
Summary of the method: (§1)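 Proprietary cell- and caspase-based HTS assay in ATCC-sourced cells; EC50 values given as mean ± SEM of three or more experiments.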

HCT-116 [2] = experiment: Induction of apoptosis in human HCT116 cells assessed as caspase activation after 24 hrs by HTS assay; assay type: functional, cell-based; conditions: HCT-116, 24 h; summary of the method: as §1
SNU-398 [3] = experiment: Induction of apoptosis in human SNU398 cells assessed as caspase activation after 24 hrs by HTS assay; assay type: functional, cell-based; conditions: SNU-398, 24 h; summary of the method: as §1
T47D [4] = experiment: Growth inhibition of human T47D cells after 48 hrs; assay type: functional
Summary of the method: (§2)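 Cells (ATCC-sourced) exposed to compound for 48 h at 37 °C; CellTiter-Glo reagent added, mixed by agitation, incubated 10–15 min at room temperature, luminescence read. GI50 taken as concentration giving 50% inhibition of cell growth.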

HCT-116 [5] = experiment: Growth inhibition of human HCT116 cells after 48 hrs; assay type: functional; conditions: HCT-116, 48 h; summary of the method: as §2
SNU-398 [6] = experiment: Growth inhibition of human SNU398 cells after 48 hrs; assay type: functional; conditions: SNU-398, 48 h; summary of the method: as §2
[7] = Inhibition of tubulin polymerization
MCF7 = experiment: Cell cycle arrest in human MCF7 cells by accumulation at G2/M phase; assay type: functional, cell-based

Structure (SMILES)	EC50 (T47D [1]) [nM]	EC50 (HCT-116 [2]) [nM]	EC50 (SNU-398 [3]) [nM]	GI50 (T47D [4]) [nM]	GI50 (HCT-116 [5]) [nM]	GI50 (SNU-398 [6]) [nM]	IC50 [7] [nM]	Activity (MCF7)
COc1cc(C2C(C#N)=C(N)Oc3c2ccc2[nH]ccc32)cc(Br)c1OC (stereo not given)	5	14	15	8	20	14	–	–
COc1cc2c(c(OC)c1OC)-c1ccc(OC)c(=O)cc1[C@@H](NC(C)=O)CC2 [COLCHICINE]	–	15	4	7	–	–	–	–
COc1cc(C2C(C#N)=C(N)Oc3c2ccc2c3CCN2C)cc(Br)c1OC (stereo not given)	2	4	1	7	4	1	–	–
COc1cc(C2C(C#N)=C(N)Oc3c2ccc2cc[nH]c32)cc(Br)c1OC (stereo not given)	16	69	86	–	–	–	–	–
CC[C@]1(O)C[C@@H]2CN(CCc3c([nH]c4ccccc34)[C@@](C(=O)OC)(c3cc4c(cc3OC)N(C)[C@H]3[C@@](O)(C(=O)OC)[C@H](OC(C)=O)[C@]5(CC)C=CCN6CC[C@]43[C@@H]65)C2)C1 [VINBLASTINE]	43	44	38	7	–	–	–	–
COc1cc(C2C(C#N)=C(N)Oc3c2ccc2[nH]c(C)cc32)cc(Br)c1OC (stereo not given)	30	54	27	–	–	–	–	–
CC[C@]1(O)C[C@H]2CN(CCc3c([nH]c4ccccc34)[C@@](C(=O)OC)(c3cc4c(cc3OC)N(C=O)[C@H]3[C@@](O)(C(=O)OC)[C@H](OC(C)=O)[C@]5(CC)C=CCN6CC[C@]43[C@@H]65)C2)C1 [VINCRISTINE]	43	58	12	–	–	–	–	–
CC(=O)O[C@H]1C(=O)[C@@]2(C)[C@H]([C@H](OC(=O)c3ccccc3)[C@]3(O)C[C@H](OC(=O)[C@H](O)[C@@H](NC(=O)c4ccccc4)c4ccccc4)C(C)=C1C3(C)C)[C@]1(OC(C)=O)CO[C@@H]1C[C@@H]2O [PACLITAXEL]	36	24	11	–	–	–	–	–

Further lines, with some results ahead:

EC50 (T47D [1]) [nM]	EC50 (HCT-116 [2]) [nM]	EC50 (SNU-398 [3]) [nM]	GI50 (T47D [4]) [nM]	GI50 (HCT-116 [5]) [nM]	GI50 (SNU-398 [6]) [nM]	IC50 [7] [nM]	Structure (SMILES)	Activity (MCF7)
6	7	5	–	–	–	–	COc1cccc(C2C(C#N)=C(N)Oc3c2ccc2c3ccn2C)c1 (stereo not given)	–
39	44	25	–	–	–	–	CCn1ccc2c3c(ccc21)C(c1cc(Br)c(OC)c(OC)c1)C(C#N)=C(N)O3 (stereo not given)	–
3	3	2	2	4	1	–	COc1cc(C2C(C#N)=C(N)Oc3c2ccc2c3ccn2CO)cc(Br)c1OC (stereo not given)	–
2	3	2	0.3	1.4	0.2	900	COc1cc(C2C(C#N)=C(N)Oc3c2ccc2c3ccn2C)cc(Br)c1OC (stereo not given)	Active
3	3	3	–	–	–	–	COc1cncc(C2C(C#N)=C(N)Oc3c2ccc2c3ccn2C)c1 (stereo not given)	–
5	6	3	–	–	–	–	COc1cc(OC)cc(C2C(C#N)=C(N)Oc3c2ccc2c3ccn2C)c1 (stereo not given)	–
4	6	3	–	–	–	–	COc1cc(C2C(C#N)=C(N)Oc3c2ccc2c3ccn2C)cc(OC)c1OC (stereo not given)	–
17	15	12	–	–	–	–	COc1cc(C2C(C#N)=C(N)Oc3c2ccc2c3ccn2C)cc2c1OCO2 (stereo not given)	–
150	170	130	–	–	–	–	COc1cc(C2C(C#N)=C(N)Oc3c2ccc2ccn(C)c32)cc(Br)c1OC (stereo not given)	–
4	5	3	–	–	–	–	COc1cc(C2C(C#N)=C(N)Oc3c2ccc2c3ncn2C)cc(Br)c1OC (stereo not given)	–
3	3	2	8	3	2	–	Cc1cncc(C2C(C#N)=C(N)Oc3c2ccc2c3ccn2C)c1 (stereo not given)	–
